Published values gathered from unrelated publications.
Protocols differ between the studies behind these lines.
PFF0160c E182D: Dihydroorotate dehydrogenase (quinone), mitochondrial (PFF0160c, Plasmodium falciparum, UniProt Q08210, E182D)
Nectin-4: Nectin-4 (Homo sapiens, UniProt Q96NY8)
PFF0160c: Dihydroorotate dehydrogenase (quinone), mitochondrial (PFF0160c, Plasmodium falciparum, UniProt Q08210)
SIGMAR1: Sigma non-opioid intracellular receptor 1 (SIGMAR1, Homo sapiens, UniProt Q99720)

CSc1nc2nc(C)c(Cc3cccc(C(F)(F)F)c3)c(C)n2n1 — IC50 (PFF0160c E182D; enzyme activity; inhibitor; absorbance): > 10000 nM
CCCC[C@@H]1NC(=O)[C@H](Cc2ccc(O)cc2)NC(=O)[C@@H]2CCCN2C(=O)[C@H](CC(=O)O)NC(=O)[C@H](C)NC(=O)[C@H](Cc2ccccc2)NC(=O)[C@@H]2CSCCC(=O)N3CN(CN(C3)C(=O)CCSC[C@H](NC(C)=O)C(=O)N[C@@H](CC(C)(C)C)C(=O)N3CCC[C@H]3C(=O)N[C@@H](CCC(=O)O)C(=O)N[C@H](CCCCNC(=O)CCc3cn(CCOCCOCCOCCN(CCOCCOCCOCCC(=O)N[C@H]4CSCCC(=O)N5CN6CN(C5)C(=O)CCSC[C@H](NC(=O)[C@@H](CC(=O)O)NC(=O)[C@H](Cc5cccc7ccccc57)NC(=O)[C@@H]5CCCN5C4=O)C(=O)N[C@@H](CCSC)C(=O)N[C@@H](CCCCNC(=N)N)C(=O)N[C@@H](CC(=O)O)C(=O)N[C@@H](Cc4c[nH]c5ccccc45)C(=O)N[C@@H](CO)C(=O)N[C@@H]([C@@H](C)O)C(=O)N4CCC[C@H]4C(=O)N4C[C@H](O)C[C@H]4C(=O)N[C@@H](Cc4c[nH]c5ccccc45)C(=O)N[C@H](C(N)=O)CSCCC6=O)CCOCCOCCOCCn4cc(CCC(=O)NCCCC[C@H]5NC(=O)[C@H](CCC(=O)O)NC(=O)[C@@H]6CCCN6C(=O)[C@H](CC(C)(C)C)NC(=O)[C@@H](NC(C)=O)CSCCC(=O)N6CN7CN(C6)C(=O)CCSC[C@H](NC(=O)[C@H](Cc6ccc(O)cc6)NC(=O)[C@@H]6CCCN6C5=O)C(=O)N[C@@H](Cc5ccccc5)C(=O)N[C@@H](C)C(=O)N[C@@H](CC(=O)O)C(=O)N5CCC[C@H]5C(=O)N[C@@H](Cc5ccc(O)cc5)C(=O)N[C@@H](CCCC)C(=O)N[C@H](C(N)=O)CSCCC7=O)nn4)nn3)C(=O)N3CCC[C@H]3C(=O)N[C@@H](Cc3ccc(O)cc3)C(=O)N2)C(=O)CCSC[C@@H](C(N)=O)NC1=O — Kd (Nectin-4; binding; SPR): 3.9 nM
COc1nc(NCC(C)C)nc(Oc2ccc(=O)n(Cc3ccccc3)n2)n1 — IC50 (PFF0160c; enzyme activity; inhibitor; absorbance): 124 nM
CCCC[C@@H]1NC(=O)[C@H](Cc2ccc(O)cc2)NC(=O)[C@@H]2CCCN2C(=O)[C@H](CC(=O)O)NC(=O)[C@H](C)NC(=O)[C@H](Cc2ccccc2)NC(=O)[C@@H]2CSCCC(=O)N3CN(CN(C3)C(=O)CCSC[C@@H](C(=O)N[C@@H](C)C(N)=O)NC1=O)C(=O)CCSC[C@H](NC(=O)[C@H](C)NC(C)=O)C(=O)N[C@@H]([C@@H](C)CC)C(=O)N[C@@H](CCC(=O)O)C(=O)N[C@@H](CCC(=O)O)C(=O)N[C@H](CCCCNC(=O)CCc1cn(CCOCCOCCOCCOCCOCCC(=O)N[C@H]3CSCCC(=O)N4CN5CN(C4)C(=O)CCSC[C@H](NC(=O)[C@@H](CC(=O)O)NC(=O)[C@H](Cc4cccc6ccccc46)NC(=O)[C@@H]4CCCN4C3=O)C(=O)N[C@@H](CCSC)C(=O)N[C@@H](CCCCNC(=N)N)C(=O)N[C@@H](CC(=O)O)C(=O)N[C@@H](Cc3c[nH]c4ccccc34)C(=O)N[C@@H](CO)C(=O)N[C@@H]([C@@H](C)O)C(=O)N3CCC[C@H]3C(=O)N3C[C@H](O)C[C@H]3C(=O)N[C@@H](Cc3c[nH]c4ccccc34)C(=O)N[C@H](C(N)=O)CSCCC5=O)nn1)C(=O)N[C@@H](CCC(N)=O)C(=O)N[C@@H](Cc1ccc(O)cc1)C(=O)N2 — Kd (Nectin-4; binding; SPR): 2.2 nM
O=S(=O)(O)c1nc2ccccc2[nH]1 — IC50 (racE (Bacillus subtilis, UniProt P94556); enzyme activity; inhibitor; absorbance): 128000 nM
CN1CCN(C2=Nc3ccccc3Oc3ccc(Cl)cc32)CC1 — Ki (SIGMAR1; ligand displacement; radioligand): > 10000 nM
Cc1cc(NC(=O)c2cc(S(=O)(=O)N3CCCCC3)ccc2C)no1 — IC50 (PFF0160c; enzyme activity; inhibitor; absorbance): 1700 nM
CCCC[C@@H]1NC(=O)[C@H](Cc2ccc(O)cc2)NC(=O)[C@@H]2CCCN2C(=O)[C@H](CC(=O)O)NC(=O)[C@H](C)NC(=O)[C@H](Cc2ccccc2)NC(=O)[C@@H]2CSCCC(=O)N3CN(CN(C3)C(=O)CCSC[C@@H](C(=O)N[C@@H](C)C(N)=O)NC1=O)C(=O)CCSC[C@H](NC(C)=O)C(=O)N[C@@H](CC(C)(C)C)C(=O)N1CCC[C@H]1C(=O)N[C@@H](CCC(=O)O)C(=O)N[C@H](CCCCNC(=O)CCc1cn(CCOCCOCCOCCOCCOCCC(=O)NCCCC[C@H]3NC(=O)[C@H](Cc4cccc5ccccc45)NC(=O)[C@@H]4CCCN4C(=O)CCSCCC(=O)N4CN5CN(C4)C(=O)CCSC[C@H](NC3=O)C(=O)N[C@@H](CCSC)C(=O)N[C@@H](CCCCNC(=N)N)C(=O)N[C@@H](CC(=O)O)C(=O)N[C@@H](Cc3c[nH]c4ccccc34)C(=O)N[C@@H](CO)C(=O)N[C@@H]([C@@H](C)O)C(=O)N3CCC[C@H]3C(=O)N3C[C@H](O)C[C@H]3C(=O)N[C@@H](Cc3c[nH]c4ccccc34)C(=O)N[C@H](C(N)=O)CSCCC5=O)nn1)C(=O)N1CCC[C@H]1C(=O)N[C@@H](Cc1ccc(O)cc1)C(=O)N2 — Kd (Nectin-4; binding; SPR): 2.2 nM
CCC(c1ccccc1)c1nn2c(-c3cccs3)nnc2s1 (stereo not drawn) — IC50 (PFF0160c E182D; enzyme activity; inhibitor; absorbance): 171 nM
Cc1c(-c2ccccc2)oc2c(C(=O)OCCN3CCCCC3)cccc2c1=O — Ki (SIGMAR1; ligand displacement; radioligand): > 10000 nM
CCCC[C@@H]1NC(=O)[C@H](Cc2ccc(O)cc2)NC(=O)[C@@H]2CCCN2C(=O)[C@H](CC(=O)O)NC(=O)[C@H](C)NC(=O)[C@H](Cc2ccccc2)NC(=O)[C@@H]2CSCCC(=O)N3CN(CN(C3)C(=O)CCSC[C@@H](C(N)=O)NC1=O)C(=O)CCSCCC(=O)N[C@@H](CC(C)(C)C)C(=O)N1CCC[C@H]1C(=O)N[C@@H](CCC(=O)O)C(=O)N[C@H](CCCCNC(=O)CCc1cn(CCOCCOCCOCCOCCOCCC(=O)N[C@H]3CSCCC(=O)N4CN5CN(C4)C(=O)CCSC[C@H](NC(=O)[C@@H](CC(=O)O)NC(=O)[C@H](Cc4cccc6ccccc46)NC(=O)[C@@H]4CCCN4C3=O)C(=O)N[C@@H](CCSC)C(=O)N[C@@H](CCCCNC(=N)N)C(=O)N[C@@H](CC(=O)O)C(=O)N[C@@H](Cc3c[nH]c4ccccc34)C(=O)N[C@@H](CO)C(=O)N[C@@H]([C@@H](C)O)C(=O)N3CCC[C@H]3C(=O)N3C[C@H](O)C[C@H]3C(=O)N[C@@H](Cc3c[nH]c4ccccc34)C(=O)N[C@H](C(N)=O)CSCCC5=O)nn1)C(=O)N1CCC[C@H]1C(=O)N[C@@H](Cc1ccc(O)cc1)C(=O)N2 — Kd (Nectin-4; binding; SPR): 1.4 nM
CN(C)CCOC(C)(c1ccccc1)c1ccccn1 (stereo not drawn) — Ki (SIGMAR1; ligand displacement; radioligand): > 10000 nM
CCCC[C@@H]1NC(=O)[C@H](Cc2ccc(O)cc2)NC(=O)[C@@H]2CCCN2C(=O)[C@H](CC(=O)O)NC(=O)[C@H](C)NC(=O)[C@H](Cc2ccccc2)NC(=O)[C@@H]2CSCCC(=O)N3CN(CN(C3)C(=O)CCSC[C@@H](C(=O)N[C@@H](C)C(N)=O)NC1=O)C(=O)CCSC[C@H](NC(=O)[C@H](C)NC(C)=O)C(=O)N[C@@H]([C@@H](C)CC)C(=O)N[C@@H](CCC(=O)O)C(=O)N[C@@H](CCC(=O)O)C(=O)N[C@H](CCCCNC(=O)CCc1cn(CCOCCOCCOCCN(CCOCCOCCOCCC(=O)N[C@H]3CSCCC(=O)N4CN5CN(C4)C(=O)CCSC[C@H](NC(=O)[C@@H](CC(=O)O)NC(=O)[C@H](Cc4cccc6ccccc46)NC(=O)[C@@H]4CCCN4C3=O)C(=O)N[C@@H](CCSC)C(=O)N[C@@H](CCCCNC(=N)N)C(=O)N[C@@H](CC(=O)O)C(=O)N[C@@H](Cc3c[nH]c4ccccc34)C(=O)N[C@@H](CO)C(=O)N[C@@H]([C@@H](C)O)C(=O)N3CCC[C@H]3C(=O)N3C[C@H](O)C[C@H]3C(=O)N[C@@H](Cc3c[nH]c4ccccc34)C(=O)N[C@H](C(N)=O)CSCCC5=O)CCOCCOCCOCCn3cc(CCC(=O)NCCCC[C@H]4NC(=O)[C@H](CCC(=O)O)NC(=O)[C@H](CCC(=O)O)NC(=O)[C@H]([C@@H](C)CC)NC(=O)[C@@H](NC(=O)[C@H](C)NC(C)=O)CSCCC(=O)N5CN6CN(C5)C(=O)CCSC[C@H](NC(=O)[C@H](Cc5ccc(O)cc5)NC(=O)[C@H](CCC(N)=O)NC4=O)C(=O)N[C@@H](Cc4ccccc4)C(=O)N[C@@H](C)C(=O)N[C@@H](CC(=O)O)C(=O)N4CCC[C@H]4C(=O)N[C@@H](Cc4ccc(O)cc4)C(=O)N[C@@H](CCCC)C(=O)N[C@H](C(=O)N[C@@H](C)C(N)=O)CSCCC6=O)nn3)nn1)C(=O)N[C@@H](CCC(N)=O)C(=O)N[C@@H](Cc1ccc(O)cc1)C(=O)N2 — Kd (Nectin-4; binding; SPR): 6.8 nM
Cc1nccn1CC1CCc2c(c3ccccc3n2C)C1=O (stereo not drawn) — Ki (SIGMAR1; ligand displacement; radioligand): 6510 nM
Cc1cc(Nc2ccc3c(c2)CCC3)n2ncnc2n1 — IC50 (PFF0160c; enzyme activity; inhibitor; absorbance): 695 nM
